What was measured:
[1] = molecular target: Xaa-Pro dipeptidase (Alteromonas sp.) (UniProt Q44238); assay: Kinetic constant Kcat from initial velocity assay (at 7.6 mM substrate) against Organophosphorus acid anhydrolase from Alteromonas sp. JD6.5
Procedure, shortened: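 Initial-rate assay at a single substrate concentration of 7.6 mM. Used 1 μg purified recombinant OPAA (E. coli XL1/pTCJS4) at 25 °C in 50 mM bis-Tris propane pH 8.5, 100 mM NaCl, 0.1 mM MnCl2, with methanol cosolvent as needed. Hydrolysis was followed at 400 nm as p-nitrophenol (ε 17,000 M⁻¹ cm⁻¹).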

[2] = molecular target: Xaa-Pro dipeptidase (Alteromonas sp.) (UniProt Q44238); assay: Ratio of kinetic constant Kcat to Km by linear fit to data against OPAA from Alteromonas sp. JD6.5
Procedure, shortened: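 kcat/Km was taken from a linear fit to initial-rate data. Continuous 400 nm p-nitrophenol assay at 25 °C with 1 μg recombinant OPAA (E. coli XL1/pTCJS4). Buffer was 50 mM bis-Tris propane pH 8.5, 100 mM NaCl, 0.1 mM MnCl2, plus 5–20% methanol depending on substrate.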

[3] = molecular target: Xaa-Pro dipeptidase (Alteromonas sp.) (UniProt Q44238); assay: Ratio of kinetic constant Kcat to Km from initial velocity assay against OPAA from Alteromonas sp. JD6.5
Procedure, shortened: (§1)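 Recombinant OPAA expressed in E. coli XL1 (plasmid pTCJS4), then ammonium sulfate and Q-Sepharose purification. Continuous plate assay at 25 °C with 1 μg enzyme in 50 mM bis-Tris propane pH 8.5, 100 mM NaCl, 0.1 mM MnCl2. Phenyl-containing and diisopropyl substrates had 5% methanol, diphenyl substrate 20%. p-Nitrophenol release was read at 400 nm (ε 17,000 M⁻¹ cm⁻¹). Rates were fitted to v = kcat·E·A/(Km + A).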

[4] = molecular target: Xaa-Pro dipeptidase (Alteromonas sp.) (UniProt Q44238); assay: Kinetic constant Kcat from initial velocity assay against Organophosphorus acid anhydrolase from Alteromonas sp. JD6.5; procedure, shortened: as §1
[5] = molecular target: Xaa-Pro dipeptidase (Alteromonas sp.) (UniProt Q44238); assay: Ratio of kinetic constant K1 to K2 from progress curves against OPAA from Alteromonas sp. JD6.5
Procedure, shortened: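 Time-course assays at 25 °C in a cuvette spectrophotometer, started by adding enzyme to 3.0 mL of 50 mM bis-Tris propane pH 8.5, 100 mM NaCl, 0.1 mM MnCl2, without methanol. Complete hydrolysis was followed at 400 nm. Traces were fitted to single or double exponential equations to give rate constants for the two enantiomers, and their ratio was taken.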

[6] = molecular target: Xaa-Pro dipeptidase (Alteromonas sp.) (UniProt Q44238); assay: Ratio of kinetic constant Kcat to Km Sp and Kcat to Km Rp from initial velocity assay against OPAA from Alteromonas sp. JD6.5; procedure, shortened: as §1
[7] = system: CCOP(=O)(OCC)Oc1ccc([N+](=O)[O-])cc1; assay: (§2) Kinetic constant Km from initial velocity assay against Organophosphorus acid anhydrolase from Alteromonas sp. JD6.5; procedure, shortened: as §1
[8] = system: CO[P@@](=O)(Oc1ccccc1)Oc1ccc([N+](=O)[O-])cc1; assay: as §2; procedure, shortened: as §1
[9] = system: CCO[P@@](=O)(OC)Oc1ccc([N+](=O)[O-])cc1; assay: as §2; procedure, shortened: as §1
[10] = system: COP(=O)(OC)Oc1ccc([N+](=O)[O-])cc1; assay: as §2; procedure, shortened: as §1
[11] = system: CCO[P@](=O)(Oc1ccccc1)Oc1ccc([N+](=O)[O-])cc1; assay: as §2; procedure, shortened: as §1
[12] = system: O=[N+]([O-])c1ccc(OP(=O)(Oc2ccccc2)Oc2ccccc2)cc1; assay: as §2; procedure, shortened: as §1
[13] = system: CCO[P@](=O)(OC)Oc1ccc([N+](=O)[O-])cc1; assay: as §2; procedure, shortened: as §1
[14] = system: CC(C)O[P@@](=O)(Oc1ccccc1)Oc1ccc([N+](=O)[O-])cc1; assay: as §2; procedure, shortened: as §1
[15] = system: CO[P@@](=O)(Oc1ccc([N+](=O)[O-])cc1)OC(C)C; assay: as §2; procedure, shortened: as §1
[16] = system: CO[P@](=O)(Oc1ccc([N+](=O)[O-])cc1)OC(C)C; assay: as §2; procedure, shortened: as §1
[17] = system: CCO[P@@](=O)(Oc1ccccc1)Oc1ccc([N+](=O)[O-])cc1; assay: as §2; procedure, shortened: as §1
[18] = system: CO[P@](=O)(Oc1ccccc1)Oc1ccc([N+](=O)[O-])cc1; assay: as §2; procedure, shortened: as §1
[19] = system: CC(C)O[P@](=O)(Oc1ccccc1)Oc1ccc([N+](=O)[O-])cc1; assay: as §2; procedure, shortened: as §1

Xaa-Pro dipeptidase (Alteromonas sp.) (UniProt Q44238), sequence (Q44238 whole entry, looked up): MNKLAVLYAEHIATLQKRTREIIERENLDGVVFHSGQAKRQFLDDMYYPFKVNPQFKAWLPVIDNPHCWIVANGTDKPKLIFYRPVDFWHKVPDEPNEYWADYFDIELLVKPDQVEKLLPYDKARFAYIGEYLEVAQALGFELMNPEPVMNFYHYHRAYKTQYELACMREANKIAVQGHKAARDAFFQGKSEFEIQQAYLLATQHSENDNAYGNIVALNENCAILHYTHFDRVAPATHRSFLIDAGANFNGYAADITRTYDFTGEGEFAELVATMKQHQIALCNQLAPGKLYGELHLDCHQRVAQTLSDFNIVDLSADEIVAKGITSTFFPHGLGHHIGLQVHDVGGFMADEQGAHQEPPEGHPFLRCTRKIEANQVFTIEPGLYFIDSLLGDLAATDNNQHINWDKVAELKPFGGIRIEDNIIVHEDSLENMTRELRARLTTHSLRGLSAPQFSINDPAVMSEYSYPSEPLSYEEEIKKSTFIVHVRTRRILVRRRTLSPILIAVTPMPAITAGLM

Compound | k cat/Km [3] [M⁻¹ s⁻¹] | k cat [4] [s⁻¹] | Ratio [5] | Ratio [6] | other results
CCOP(=O)(OCC)Oc1ccc([N+](=O)[O-])cc1 | – | – | – | – | k cat [1]: 1.8 s⁻¹; k cat/Km [2]: 280 M⁻¹ s⁻¹
COP(=O)(OC)Oc1ccc([N+](=O)[O-])cc1 | 140 | 1.4 | – | – | –
CO[P@@](=O)(Oc1ccc([N+](=O)[O-])cc1)OC(C)C | 190 | 3.6 | 100 | 23 | –
CCO[P@](=O)(Oc1ccccc1)Oc1ccc([N+](=O)[O-])cc1 | 300 | 0.2 | 2.8 | < 3 | –
CC(C)O[P@](=O)(Oc1ccccc1)Oc1ccc([N+](=O)[O-])cc1 | 240 | 0.1 | 3.5 | < 3 | –
CO[P@@](=O)(Oc1ccccc1)Oc1ccc([N+](=O)[O-])cc1 | 9990 | 40 | – | – | –
CCO[P@@](=O)(OC)Oc1ccc([N+](=O)[O-])cc1 | 90 | 0.8 | 112 | 36 | –
CCO[P@](=O)(OC)Oc1ccc([N+](=O)[O-])cc1 | 3250 | 47 | – | – | –
CCO[P@@](=O)(Oc1ccccc1)Oc1ccc([N+](=O)[O-])cc1 | 360 | 0.7 | – | – | –
CO[P@](=O)(Oc1ccc([N+](=O)[O-])cc1)OC(C)C | 4510 | 54 | – | – | –
CO[P@](=O)(Oc1ccccc1)Oc1ccc([N+](=O)[O-])cc1 | 2340 | 1.8 | 14.5 | 4 | –
O=[N+]([O-])c1ccc(OP(=O)(Oc2ccccc2)Oc2ccccc2)cc1 | 530 | 0.1 | – | – | –
CC(C)O[P@@](=O)(Oc1ccccc1)Oc1ccc([N+](=O)[O-])cc1 | 150 | 0.2 | – | – | –
Xaa-Pro dipeptidase (Alteromonas sp.) (from UniProt Q44238) | – | – | – | – | Km [7]: > 7.6 mM; Km [8]: 4 mM; Km [9]: 8.3 mM; Km [10]: 9.5 mM; Km [11]: 0.6 mM; Km [12]: 0.2 mM; Km [13]: 14 mM; Km [14]: 1.3 mM; Km [15]: 19 mM; Km [16]: 12 mM; Km [17]: 2 mM; Km [18]: 0.8 mM; Km [19]: 0.3 mM

— ChEMBL document CHEMBL1132915
